Assay [1] is described as follows: Antiproliferative activity against human ECA109 cells after 48 hrs by MTT assay. The class given is functional, cell-based. As to conditions: ECa-109, 48 h. In short, it runs like this:
(§1)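 MTT assay after 48 h incubation with compound. MTT (5.0 mg/mL stock in RPMI-1640) was added and incubated a further 4 h at 37 °C. Formazan was dissolved in DMSO and absorbance read at 570 nm. IC50 is the concentration giving 50% decrease in cell growth, computed from dose-effect analysis. Triplicate wells, three independent experiments, values are means.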

For assay [2], the system named is KB. As to the kind of experiment: Induction of apoptosis in human KB cells assessed as decrease in procaspase-3 expression at 20 uM after 48 hrs by Western blotting. The class given is functional, cell-based. In short, it runs like this: (§2)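 KB cells were treated 48 h with 10 or 20 µM, then lysed in NaCl/Tris pH 8.0/EGTA/EDTA/NaF/β-glycerophosphate/Triton/NP-40/PMSF buffer. Protein was quantified by BCA. Equal protein was run on 10–12% Tris-glycine gels and blotted. Blots were probed for JNK, Bax, Bcl-2, procaspase-9, procaspase-3 and tubulin, with HRP secondary and ECL detection. Bax/Bcl-2 ratio was derived from the blots.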

Assay [3] has as its system KB. The assay is described as follows: Induction of apoptosis in human KB cells assessed as increase in JNK expression at 20 uM after 48 hrs by Western blotting. The class given is functional, cell-based. In short, it runs like this: as §2
In assay [4] the test system is KB. As to the kind of experiment: Induction of apoptosis in human KB cells assessed as increase in caspase 3/7 activity at 20 uM after 48 hrs. The class given is functional, cell-based. In short, it runs like this:
(§3)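 KB cells were cultured 48 h with 10 or 20 µM, then caspase-3/7 activity was measured with a Caspase-Glo 3/7 kit per the kit protocol and compared with control cells.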

The test system of assay [5] is KB. As to the kind of experiment: Induction of apoptosis in human KB cells assessed as increase in caspase 3/7 activity at 10 uM after 48 hrs. The class given is functional, cell-based. In short, it runs like this:
as §3

For assay [6], the system named is KB. The assay is described as follows: Induction of apoptosis in human KB cells assessed as DNA fragmentation at 10 uM after 48 hrs by agarose gel electrophoresis. The class given is functional, cell-based. In short, it runs like this: (§4)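 KB cells were treated 48 h with 10 or 20 µM, then lysed in EDTA/Tris pH 8.0/SDS/proteinase K buffer at 37 °C for 12 h, followed by RNase 1 h at 37 °C. DNA was phenol/chloroform extracted and ethanol precipitated, then run on 1.5% agarose gel with ethidium bromide and photographed for laddering.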

Assay [7] concerns KB. The assay is described as follows: Induction of apoptosis in human KB cells assessed as decrease in BCL-2 expression at 20 uM after 48 hrs by Western blotting. The class given is functional, cell-based. In short, it runs like this:
as §2

In assay [8] the test system is KB. As to the kind of experiment: Induction of apoptosis in human KB cells assessed as decrease in procaspase-9 expression at 20 uM after 48 hrs by Western blotting. The class given is functional, cell-based. In short, it runs like this:
as §2

In assay [9] the test system is KB. The assay is described as follows: Antiproliferative activity against human KB cells at 10 uM after 48 hrs by MTT assay. The class given is functional, cell-based.
The test system of assay [10] is KB. The assay is described as follows: Antiproliferative activity against human KB cells after 48 hrs by MTT assay. The class given is functional, cell-based. In short, it runs like this: as §1
The test system of assay [11] is KB. As to the kind of experiment: Antiproliferative activity against human KB cells at 20 uM after 48 hrs by light microscopy.
A further assay relates to SMMC-7721. As to the kind of experiment: Antiproliferative activity against human SMMC7721 cells after 48 hrs by MTT assay. The class given is functional, cell-based. As to conditions: SMMC-7721, 48 h. In short, it runs like this:
as §1

Assay [12] concerns KB. As to the kind of experiment: Induction of apoptosis in human KB cells assessed as DNA fragmentation at 20 uM after 48 hrs by agarose gel electrophoresis. The class given is functional, cell-based. In short, it runs like this: as §4
Assay [13] concerns KB. The assay is described as follows: Induction of apoptosis in human KB cells assessed as increase in Bax/Bcl-2 ratio at 20 uM after 48 hrs by Western blotting. The class given is functional, cell-based. In short, it runs like this: as §2
The test system of the next assay is K562. As to the kind of experiment: Antiproliferative activity against human K562 cells after 48 hrs by MTT assay. The conditions noted are these: K562, 48 h. The class given is functional, cell-based. In short, it runs like this:
as §1

Another assay concerns A549. The assay is described as follows: Antiproliferative activity against human A549 cells after 48 hrs by MTT assay. The class given is functional, cell-based. The conditions noted are these: A549, 48 h. In short, it runs like this:
as §1

Assay [14] in a line: Inhibition of PKC by […] assay. In short, it runs like this:
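Recombinant PKC was incubated with reaction mixture containing a fluorescent PepTag PKC-specific peptide substrate at 30 °C for 30 min, then stopped by boiling. Phosphorylated (−1) and nonphosphorylated (+1) peptide were separated on 0.8% agarose in 50 mM Tris-HCl pH 8.0 at 100 V for 15 min and visualized under UV. IC50 values are means of three experiments.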

Calls of active or inactive are those of the source. No cut-off for these calls is given here.

For `Cn1cc(C2=C(c3nn(CCCN4CCCCC4)c4ncccc34)C(=O)N(c3ccccc3)C2=O)c2ccccc21`, the IC50 is 12.3 µM in [1]; 5.6 µM with KB [10]; 3.05 µM in the assay on SMMC-7721; 3.79 µM in the assay with K562; 20.6 µM with A549; more than 10 µM in assay [14]. Moreover, the outcome with KB [2], in the assay with KB [3], in the assay on KB [4], in the assay with KB [5], in the assay on KB [6] and in the assay with KB [7] was Active. In addition, the outcome with KB [8], with KB [9], in the assay on KB [11], with KB [12] and in the assay with KB [13] was Active.
